What was measured:
[1] = tested on: Rattus norvegicus; test: AUC (0 to infinity) as total radioactivity in male Sprague-Dawley rat plasma at 15 mg/kg, po administered as single dose by LC/MS/MS analysis; format: ADME, organism-based; set-up: time infinity, dose 15 mg/kg, dosed compound name [14C]Sunitinib, route oral; conditions: in vivo
In short: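 Single dose of [14C]sunitinib L-malate as free base, 50 µCi/kg. IV dose was 5 mg/kg by tail vein in 5 females. Oral dose was 15 mg/kg by gavage in 3 females and 3 males. Total radioactivity was by scintillation counting. […] Cmax was read from raw data, t½ by log-linear regression, AUC by linear trapezoidal rule.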

[2] = tested on: Homo sapiens; test: Apparent oral clearance as total radioactivity in human plasma at 50 mg, po administered as single dose measured up to 24 hrs by LC/MS/MS analysis; format: ADME, organism-based; set-up: dosed compound name [14C]Sunitinib; conditions: in vivo
[3] = Drug concentration in male Lister Hooded pigmented rat preputial gland assessed as radioactivity per gram of tissue at 20 mg/kg administered as single dose via gastric gavage measured after 72 hrs by autoradiographic analysis; format: ADME, organism-based; set-up: dose 20 mg/kg, dosed compound name [14C]Sunitinib; conditions: in vivo, po
[4] = tested on: Rattus norvegicus; test: Total drug recovery in female Sprague-Dawley rat at 15 mg/kg, po administered as single dose during 0 to 72 hrs by liquid scintillation counting; format: ADME, organism-based; set-up: dose 15 mg/kg, dosed compound name [14C]Sunitinib, route oral; conditions: in vivo
[5] = tested on: Pancreas; test: Drug concentration in female albino rat pancreas assessed as radioactivity per gram of tissue at 20 mg/kg administered as single dose via gastric gavage measured after 3 hrs by autoradiographic analysis; format: ADME, organism-based; set-up: dose 20 mg/kg, dosed compound name [14C]Sunitinib; conditions: in vivo, po
In short: (§1)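 Sprague Dawley albino rats, ca 7-8 weeks old, dosed once by gastric gavage with [14C]sunitinib L-malate (15 mg freebase/kg, 100 µCi/kg). One male and one female killed by CO2 at 3, 6, 24, 72 and 168 h. Carcasses frozen in solid CO2/hexane, embedded and cut into 30 µm sagittal sections, then freeze-dried. Radioactivity quantified by whole-body autoradiography against standards by regression, background subtracted.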

[6] = tested on: Spleen; test: Drug concentration in male Lister Hooded pigmented rat spleen assessed as radioactivity per gram of tissue at 20 mg/kg administered as single dose via gastric gavage measured after 24 hrs by autoradiographic analysis; format: ADME, organism-based; set-up: dose 20 mg/kg, dosed compound name [14C]Sunitinib; conditions: in vivo, po
[7] = Drug concentration in male albino rat thyroid gland assessed as radioactivity per gram of tissue at 20 mg/kg administered as single dose via gastric gavage measured after 3 hrs by autoradiographic analysis; format: ADME, organism-based; set-up: dose 20 mg/kg, dosed compound name [14C]Sunitinib; conditions: in vivo, po
[8] = tested on: Liver; test: Drug concentration in male albino rat liver assessed as radioactivity per gram of tissue at 20 mg/kg administered as single dose via gastric gavage measured after 6 hrs by autoradiographic analysis; format: ADME, organism-based; set-up: dose 20 mg/kg, dosed compound name [14C]Sunitinib; conditions: in vivo, po
[9] = tested on: Pancreas; test: Drug concentration in male albino rat pancreas assessed as radioactivity per gram of tissue at 20 mg/kg administered as single dose via gastric gavage measured after 6 hrs by autoradiographic analysis; format: ADME, organism-based; set-up: dose 20 mg/kg, dosed compound name [14C]Sunitinib; conditions: in vivo, po
[10] = tested on: Liver; test: Drug concentration in male albino rat liver assessed as radioactivity per gram of tissue at 20 mg/kg administered as single dose via gastric gavage measured after 3 hrs by autoradiographic analysis; format: ADME, organism-based; set-up: dose 20 mg/kg, dosed compound name [14C]Sunitinib; conditions: in vivo, po
[11] = Drug concentration in male Lister Hooded pigmented rat lachrymal gland assessed as radioactivity per gram of tissue at 20 mg/kg administered as single dose via gastric gavage measured after 168 hrs by autoradiographic analysis; format: ADME, organism-based; set-up: dose 20 mg/kg, dosed compound name [14C]Sunitinib; conditions: in vivo, po
[12] = Drug concentration in male Lister Hooded pigmented rat skeletal muscle assessed as radioactivity per gram of tissue at 20 mg/kg administered as single dose via gastric gavage measured after 168 hrs by autoradiographic analysis; format: ADME, organism-based; set-up: dose 20 mg/kg, dosed compound name [14C]Sunitinib; conditions: in vivo, po
[13] = tested on: Small intestine; test: Drug concentration in male Lister Hooded pigmented rat small intestine assessed as radioactivity per gram of tissue at 20 mg/kg administered as single dose via gastric gavage measured after 168 hrs by autoradiographic analysis; format: ADME, organism-based; set-up: dose 20 mg/kg, dosed compound name [14C]Sunitinib; conditions: in vivo, po
[14] = tested on: Small intestine; test: Drug concentration in female albino rat small intestine assessed as radioactivity per gram of tissue at 20 mg/kg administered as single dose via gastric gavage measured after 3 hrs by autoradiographic analysis; format: ADME, organism-based; set-up: dose 20 mg/kg, dosed compound name [14C]Sunitinib; conditions: in vivo, po
[15] = tested on: Spinal cord; test: Drug concentration in female albino rat spinal cord assessed as radioactivity per gram of tissue at 20 mg/kg administered as single dose via gastric gavage measured after 3 hrs by autoradiographic analysis; format: ADME, organism-based; set-up: dose 20 mg/kg, dosed compound name [14C]Sunitinib; conditions: in vivo, po
[16] = Drug concentration in female albino rat thyroid gland assessed as radioactivity per gram of tissue at 20 mg/kg administered as single dose via gastric gavage measured after 3 hrs by autoradiographic analysis; format: ADME, organism-based; set-up: dose 20 mg/kg, dosed compound name [14C]Sunitinib; conditions: in vivo, po
[17] = Drug concentration in female albino rat bladder assessed as radioactivity per gram of tissue at 20 mg/kg administered as single dose via gastric gavage measured after 6 hrs by autoradiographic analysis; format: ADME, organism-based, Urinary bladder; set-up: dose 20 mg/kg, dosed compound name [14C]Sunitinib; conditions: in vivo, po
In short: (§2)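 Sprague Dawley (albino) rats, ca 7-8 weeks old, received a single gastric-gavage dose of [14C]sunitinib L-malate at 20 mg/kg (15 mg freebase/kg, 100 µCi/kg). One animal per sex killed by CO2 at 3, 6, 24, 72 and 168 h, then frozen in CO2/hexane. 30 µm sagittal sections were cut and freeze-dried. Radioactivity per gram quantified by whole-body autoradiography using regression against standards. LOQ 0.04–0.06 µg freebase equiv/g.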

[18] = tested on: Harderian gland; test: Drug concentration in female albino rat harderian gland assessed as radioactivity per gram of tissue at 20 mg/kg administered as single dose via gastric gavage measured after 6 hrs by autoradiographic analysis; format: ADME, organism-based; set-up: dose 20 mg/kg, dosed compound name [14C]Sunitinib; conditions: in vivo, po; in short: as §1
[19] = tested on: Heart; test: Drug concentration in female albino rat heart assessed as radioactivity per gram of tissue at 20 mg/kg administered as single dose via gastric gavage measured after 6 hrs by autoradiographic analysis; format: ADME, organism-based; set-up: dose 20 mg/kg, dosed compound name [14C]Sunitinib; conditions: in vivo, po; in short: as §1
[20] = tested on: Adrenal; test: Drug concentration in male albino rat adrenal assessed as radioactivity per gram of tissue at 20 mg/kg administered as single dose via gastric gavage measured after 3 hrs by autoradiographic analysis; format: ADME, organism-based; set-up: dose 20 mg/kg, dosed compound name [14C]Sunitinib; conditions: in vivo, po
[21] = tested on: Spleen; test: Drug concentration in female albino rat spleen assessed as radioactivity per gram of tissue at 20 mg/kg administered as single dose via gastric gavage measured after 24 hrs by autoradiographic analysis; format: ADME, organism-based; set-up: dose 20 mg/kg, dosed compound name [14C]Sunitinib; conditions: in vivo, po
[22] = tested on: Heart; test: Drug concentration in male albino rat heart assessed as radioactivity per gram of tissue at 20 mg/kg administered as single dose via gastric gavage measured after 24 hrs by autoradiographic analysis; format: ADME, organism-based; set-up: dose 20 mg/kg, dosed compound name [14C]Sunitinib; conditions: in vivo, po
[23] = tested on: Blood; test: Drug concentration in female albino rat blood assessed as radioactivity per gram of tissue at 20 mg/kg administered as single dose via gastric gavage measured after 24 hrs by autoradiographic analysis; format: ADME, organism-based; set-up: dose 20 mg/kg, dosed compound name [14C]Sunitinib; conditions: in vivo, po; in short: as §2
[24] = tested on: Zone of skin; test: Drug concentration in female Lister Hooded pigmented rat abdomen skin assessed as radioactivity per gram of tissue at 20 mg/kg administered as single dose via gastric gavage measured after 24 hrs by autoradiographic analysis; format: ADME, organism-based; set-up: dose 20 mg/kg, dosed compound name [14C]Sunitinib; conditions: in vivo, po
In short: (§3)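 Pigmented Lister Hooded rats, 7-8 weeks old, received [14C]sunitinib L-malate by gavage at 20 mg/kg (15 mg freebase/kg, 100 µCi/kg). One rat per sex was killed by CO2 at each of 24, 72, 168 and 336 h. Carcasses were frozen in solid CO2/hexane and cut into 30 µm sagittal sections, then freeze-dried. Tissue radioactivity was quantified by whole-body autoradiography calibrated against standards by regression (LOQ 0.04–0.06 µg eq/g).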

[25] = tested on: Liver; test: Drug concentration in female albino rat liver assessed as radioactivity per gram of tissue at 20 mg/kg administered as single dose via gastric gavage measured after 72 hrs by autoradiographic analysis; format: ADME, organism-based; set-up: dose 20 mg/kg, dosed compound name [14C]Sunitinib; conditions: in vivo, po; in short: as §1
[26] = tested on: Spleen; test: Drug concentration in female albino rat spleen assessed as radioactivity per gram of tissue at 20 mg/kg administered as single dose via gastric gavage measured after 72 hrs by autoradiographic analysis; format: ADME, organism-based; set-up: dose 20 mg/kg, dosed compound name [14C]Sunitinib; conditions: in vivo, po
[27] = tested on: Zone of skin; test: Drug concentration in female Lister Hooded pigmented rat abdomen skin assessed as radioactivity per gram of tissue at 20 mg/kg administered as single dose via gastric gavage measured after 336 hrs by autoradiographic analysis; format: ADME, organism-based; set-up: dose 20 mg/kg, dosed compound name [14C]Sunitinib; conditions: in vivo, po; in short: as §3

AUC [1]: 82039 ng.Eq.hr/ml | CL/F [2]: 23.5 L/h | Radiolabel recovery [3]: 7.84 ugequiv | Radiolabel recovery [4]: 82.5% | Radiolabel recovery [5]: 13.45 ugequiv | Radiolabel recovery [6]: 1.63 ugequiv | Radiolabel recovery [7]: 18.4 ugequiv | Radiolabel recovery [8]: 10.7 ugequiv | Radiolabel recovery [9]: 9.18 ugequiv | Radiolabel recovery [10]: 15.71 ugequiv | Radiolabel recovery [11]: 0.06 ugequiv | Radiolabel recovery [12]: 0.06 ugequiv | Radiolabel recovery [13]: 0.06 ugequiv | Radiolabel recovery [14]: 14.16 ugequiv | Radiolabel recovery [15]: 0.28 ugequiv | Radiolabel recovery [16]: 18.64 ugequiv | Radiolabel recovery [17]: 6.2 ugequiv | Radiolabel recovery [18]: 14.12 ugequiv | Radiolabel recovery [19]: 6.18 ugequiv | Radiolabel recovery [20]: 25.22 ugequiv | Radiolabel recovery [21]: 4.42 ugequiv | Radiolabel recovery [22]: 0.36 ugequiv | Radiolabel recovery [23]: 0.19 ugequiv | Radiolabel recovery [24]: 3.23 ugequiv | Radiolabel recovery [25]: 0.37 ugequiv | Radiolabel recovery [26]: 0.27 ugequiv | Radiolabel recovery [27]: 0.36 ugequiv
SMILES: CCN(CC)CCNC(=O)c1c(C)[nH]c(/[14CH]=C2\C(=O)Nc3ccc(F)cc32)c1C.O=C(O)C[C@H](O)C(=O)O
